According to ChEMBL document CHEMBL1275433 (Antimicrob Agents Chemother, 2008):
≈ marks a conversion by molar mass, not a printed value.

Legend:
[1] = biological target: DNA gyrase subunit A/DNA gyrase subunit B (Mycobacterium tuberculosis (strain ATCC 25618 / H37Rv), UniProt P9WG45+P9WG47); assay: Inhibition of Mycobacterium tuberculosis DNA gyrase GyrA/GyrB; assay type: protein-complex assay
Summary of the method: (§1)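 Enzyme unit: protein needed for 50% supercoiling of 0.4 μg relaxed pBR322 DNA in 1 h at 37°C. Wild-type and mutant enzymes assayed in parallel on the same day under identical conditions. Repeated two to four times; representative values reported.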

DNA gyrase = DNA gyrase (Escherichia coli, UniProt P0AES4+P0AES6); assay: Inhibition of Escherichia coli DNA gyrase GyrA/GyrB; assay type: protein-complex assay; summary of the method: as §1
[2] = biological target: DNA gyrase subunit A/DNA gyrase subunit B (Mycobacterium tuberculosis (strain ATCC 25618 / H37Rv)) (UniProt P9WG45+P9WG47)
Escherichia coli [3] = assay: Antimicrobial activity against Escherichia coli harboring DNA gyrase GyrA QRDR; assay type: functional, organism-based
Salmonella typhimurium [4] = assay: Antimicrobial activity against Salmonella enterica Typhimurium harboring DNA gyrase GyrA QRDR; assay type: functional, Salmonella enterica subsp. enterica serovar Typhimurium
Haemophilus influenzae [5] = assay: Antimicrobial activity against Haemophilus influenzae harboring DNA gyrase GyrA QRDR; assay type: functional
Pseudomonas aeruginosa [6] = assay: Antimicrobial activity against Pseudomonas aeruginosa harboring DNA gyrase GyrA QRDR; assay type: functional, organism-based
Klebsiella oxytoca [7] = assay: Antimicrobial activity against Klebsiella oxytoca harboring DNA gyrase GyrA QRDR; assay type: functional
Methylovorus [8] = assay: Antimicrobial activity against Methylovorus sp. harboring DNA gyrase GyrA QRDR; assay type: functional
Neisseria gonorrhoeae [9] = assay: Antimicrobial activity against Neisseria gonorrhoeae harboring DNA gyrase GyrA QRDR; assay type: functional
Helicobacter pylori [10] = assay: Antimicrobial activity against Helicobacter pylori 1 harboring DNA gyrase GyrA QRDR; assay type: functional
Helicobacter pylori [11] = assay: Antimicrobial activity against Helicobacter pylori 2 harboring DNA gyrase GyrA QRDR; assay type: functional
Ehrlichia chaffeensis [12] = assay: Antimicrobial activity against Ehrlichia chaffeensis harboring DNA gyrase GyrA QRDR; assay type: functional
Bacteroides fragilis [13] = assay: Antimicrobial activity against Bacteroides fragilis harboring DNA gyrase GyrA QRDR; assay type: functional
Borrelia burgdorferi [14] = assay: Antimicrobial activity against Borrelia burgdorferi harboring DNA gyrase GyrA QRDR; assay type: functional; details: Borreliella burgdorferi
Staphylococcus aureus [15] = assay: Antimicrobial activity against Staphylococcus aureus harboring DNA gyrase GyrA QRDR; assay type: functional, organism-based
Enterococcus faecalis [16] = assay: Antimicrobial activity against Enterococcus faecalis harboring DNA gyrase GyrA QRDR; assay type: functional
Streptococcus pneumoniae [17] = assay: Antimicrobial activity against Streptococcus pneumoniae harboring DNA gyrase GyrA QRDR; assay type: functional, organism-based
[18] = system: Mycolicibacterium smegmatis; assay: Antimicrobial activity against Mycobacterium smegmatis harboring DNA gyrase GyrA QRDR; assay type: functional, organism-based
[19] = system: Mycolicibacterium fortuitum; assay: Antimicrobial activity against Mycobacterium fortuitum harboring DNA gyrase GyrA QRDR; assay type: functional, organism-based
Bacillus subtilis [20] = assay: Antimicrobial activity against Bacillus subtilis harboring DNA gyrase GyrA QRDR; assay type: functional
Escherichia coli [21] = assay: Antimicrobial activity against Escherichia coli harboring DNA gyrase GyrB QRDR; assay type: functional, organism-based
Salmonella typhimurium [22] = assay: Antimicrobial activity against Salmonella enterica Typhimurium harboring DNA gyrase GyrB QRDR; assay type: functional, Salmonella enterica subsp. enterica serovar Typhimurium
Haemophilus influenzae [23] = assay: Antimicrobial activity against Haemophilus influenzae harboring DNA gyrase GyrB QRDR; assay type: functional
Pseudomonas aeruginosa [24] = assay: Antimicrobial activity against Pseudomonas aeruginosa harboring DNA gyrase GyrB QRDR; assay type: functional, organism-based
Klebsiella oxytoca [25] = assay: Antimicrobial activity against Klebsiella oxytoca harboring DNA gyrase GyrB QRDR; assay type: functional
Methylovorus [26] = assay: Antimicrobial activity against Methylovorus sp. harboring DNA gyrase GyrB QRDR; assay type: functional
Neisseria gonorrhoeae [27] = assay: Antimicrobial activity against Neisseria gonorrhoeae harboring DNA gyrase GyrB QRDR; assay type: functional
Helicobacter pylori [28] = assay: Antimicrobial activity against Helicobacter pylori harboring DNA gyrase GyrB QRDR; assay type: functional
Ehrlichia chaffeensis [29] = assay: Antimicrobial activity against Ehrlichia chaffeensis harboring DNA gyrase GyrB QRDR; assay type: functional
Bacteroides fragilis [30] = assay: Antimicrobial activity against Bacteroides fragilis harboring DNA gyrase GyrB QRDR; assay type: functional
Borrelia burgdorferi [31] = assay: Antimicrobial activity against Borrelia burgdorferi harboring DNA gyrase GyrB QRDR; assay type: functional; details: Borreliella burgdorferi
Staphylococcus aureus [32] = assay: Antimicrobial activity against Staphylococcus aureus harboring DNA gyrase GyrB QRDR; assay type: functional, organism-based
Enterococcus faecalis [33] = assay: Antimicrobial activity against Enterococcus faecalis harboring DNA gyrase GyrB QRDR; assay type: functional
Streptococcus pneumoniae [34] = assay: Antimicrobial activity against Streptococcus pneumoniae harboring DNA gyrase GyrB QRDR; assay type: functional, organism-based
[35] = system: Mycolicibacterium smegmatis; assay: Antimicrobial activity against Mycobacterium smegmatis harboring DNA gyrase GyrB QRDR; assay type: functional, organism-based
[36] = system: Mycolicibacterium fortuitum; assay: Antimicrobial activity against Mycobacterium fortuitum harboring DNA gyrase GyrB QRDR; assay type: functional, organism-based
Bacillus subtilis [37] = assay: Antimicrobial activity against Bacillus subtilis harboring DNA gyrase GyrB QRDR; assay type: functional
[38] = biological target: DNA gyrase (Escherichia coli) (UniProt P0AES6+P0AES4)

Sequence of DNA gyrase subunit A/DNA gyrase subunit B (P9WG45 whole entry): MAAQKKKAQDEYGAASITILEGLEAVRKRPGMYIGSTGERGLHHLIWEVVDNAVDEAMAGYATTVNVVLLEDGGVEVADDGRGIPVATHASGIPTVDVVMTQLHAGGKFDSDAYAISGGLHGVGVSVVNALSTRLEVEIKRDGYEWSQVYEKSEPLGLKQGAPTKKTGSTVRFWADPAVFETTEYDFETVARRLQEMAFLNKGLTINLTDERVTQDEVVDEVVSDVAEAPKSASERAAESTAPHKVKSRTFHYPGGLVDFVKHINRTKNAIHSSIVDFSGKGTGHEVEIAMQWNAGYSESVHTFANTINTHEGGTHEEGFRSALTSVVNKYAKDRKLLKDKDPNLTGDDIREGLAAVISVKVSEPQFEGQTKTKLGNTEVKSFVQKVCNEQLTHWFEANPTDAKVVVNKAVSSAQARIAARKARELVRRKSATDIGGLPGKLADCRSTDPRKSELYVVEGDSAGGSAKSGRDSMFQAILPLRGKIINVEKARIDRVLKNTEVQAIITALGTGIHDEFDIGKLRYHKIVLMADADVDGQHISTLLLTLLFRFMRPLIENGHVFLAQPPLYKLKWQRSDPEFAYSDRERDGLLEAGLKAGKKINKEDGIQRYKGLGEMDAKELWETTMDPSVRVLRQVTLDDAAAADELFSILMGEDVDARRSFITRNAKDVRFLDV
Sequence of DNA gyrase subunit A/DNA gyrase subunit B (P9WG47 whole entry): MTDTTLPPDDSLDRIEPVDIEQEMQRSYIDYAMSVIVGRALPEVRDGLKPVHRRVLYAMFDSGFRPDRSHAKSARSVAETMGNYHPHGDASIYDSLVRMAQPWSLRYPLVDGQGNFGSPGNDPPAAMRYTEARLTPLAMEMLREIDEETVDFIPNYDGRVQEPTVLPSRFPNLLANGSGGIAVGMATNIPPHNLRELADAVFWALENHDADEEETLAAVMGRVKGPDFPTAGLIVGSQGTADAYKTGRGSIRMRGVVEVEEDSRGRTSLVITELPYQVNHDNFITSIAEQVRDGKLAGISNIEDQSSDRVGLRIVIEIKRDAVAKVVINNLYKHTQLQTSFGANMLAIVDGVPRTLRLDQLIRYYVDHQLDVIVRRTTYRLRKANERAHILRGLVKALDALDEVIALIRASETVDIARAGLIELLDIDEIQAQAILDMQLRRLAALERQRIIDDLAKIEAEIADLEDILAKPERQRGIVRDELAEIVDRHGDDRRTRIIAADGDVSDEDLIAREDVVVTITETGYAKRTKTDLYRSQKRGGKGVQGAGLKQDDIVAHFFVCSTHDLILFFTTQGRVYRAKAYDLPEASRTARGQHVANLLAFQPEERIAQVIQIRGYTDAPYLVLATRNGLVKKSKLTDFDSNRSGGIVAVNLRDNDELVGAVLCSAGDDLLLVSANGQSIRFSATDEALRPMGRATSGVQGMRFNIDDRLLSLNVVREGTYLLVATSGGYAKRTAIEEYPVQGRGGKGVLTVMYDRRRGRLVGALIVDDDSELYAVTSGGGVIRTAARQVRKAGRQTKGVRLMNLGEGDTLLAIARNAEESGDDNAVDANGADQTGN

CCn1cc(C(=O)O)c(=O)c2cc(F)c(N3CCNCC3)nc21 [ENOXACIN]
IC50 [1]: 156 µM | IC50 (DNA gyrase): 14 µM

COc1c(N2C[C@@H]3CCCN[C@@H]3C2)c(F)cc2c(=O)c(C(=O)O)cn(C3CC3)c12 [MOXIFLOXACIN]
CC25 [2]: 2 µM

CCn1cc(C(=O)O)c(=O)c2ccc(C)nc21 [NALIDIXIC ACID]
IC50 [1]: 4750 µM

CC1COc2c(N3CCN(C)CC3)c(F)cc3c(=O)c(C(=O)O)cn1c23 (centres undefined) [OFLOXACIN]
IC50 [1]: 28 µM | IC50 (Escherichia coli [3]): 0.3 µg/mL (≈ 0.83 µM) | MIC50 (Escherichia coli [3]): 0.01 µg/mL (≈ 0.0277 µM) | MIC50 (Salmonella typhimurium [4]): 0.01 µg/mL (≈ 0.0277 µM) | MIC50 (Haemophilus influenzae [5]): 0.01 µg/mL (≈ 0.0277 µM) | IC50 (Pseudomonas aeruginosa [6]): 0.5 µg/mL (≈ 1.38 µM) | MIC50 (Pseudomonas aeruginosa [6]): 0.25 µg/mL (≈ 0.692 µM) | MIC50 (Klebsiella oxytoca [7]): 0.01 µg/mL (≈ 0.0277 µM) | MIC50 (Methylovorus [8]): 0.8 µg/mL (≈ 2.21 µM) | MIC50 (Neisseria gonorrhoeae [9]): 0.008 µg/mL (≈ 0.0221 µM) | MIC50 (Helicobacter pylori [10]): 0.06 µg/mL (≈ 0.166 µM) | MIC50 (Helicobacter pylori [11]): 0.25 µg/mL (≈ 0.692 µM) | MIC50 (Ehrlichia chaffeensis [12]): 16 µg/mL (≈ 44.3 µM) | MIC50 (Bacteroides fragilis [13]): 4 µg/mL (≈ 11.1 µM) | MIC50 (Borrelia burgdorferi [14]): 8 µg/mL (≈ 22.1 µM) | IC50 (Staphylococcus aureus [15]): 10 µg/mL (≈ 27.7 µM) | MIC50 (Staphylococcus aureus [15]): 0.5 µg/mL (≈ 1.38 µM) | MIC50 (Enterococcus faecalis [16]): 1 µg/mL (≈ 2.77 µM) | IC50 (Streptococcus pneumoniae [17]): 40 µg/mL (≈ 111 µM) | MIC50 (Streptococcus pneumoniae [17]): 1 µg/mL (≈ 2.77 µM) | IC50 [18]: 10 µg/mL (≈ 27.7 µM) | MIC50 [18]: 1 µg/mL (≈ 2.77 µM) | IC50 [19]: 1 µg/mL (≈ 2.77 µM) | MIC50 [19]: 0.06 µg/mL (≈ 0.166 µM) | MIC50 (Bacillus subtilis [20]): 0.12 µg/mL (≈ 0.332 µM) | IC50 (Escherichia coli [21]): 0.3 µg/mL (≈ 0.83 µM) | MIC50 (Escherichia coli [21]): 0.01 µg/mL (≈ 0.0277 µM) | MIC50 (Salmonella typhimurium [22]): 0.01 µg/mL (≈ 0.0277 µM) | MIC50 (Haemophilus influenzae [23]): 0.012 µg/mL (≈ 0.0332 µM) | IC50 (Pseudomonas aeruginosa [24]): 0.5 µg/mL (≈ 1.38 µM) | MIC50 (Pseudomonas aeruginosa [24]): 0.25 µg/mL (≈ 0.692 µM) | MIC50 (Klebsiella oxytoca [25]): 0.01 µg/mL (≈ 0.0277 µM) | MIC50 (Methylovorus [26]): 0.8 µg/mL (≈ 2.21 µM) | MIC50 (Neisseria gonorrhoeae [27]): 0.008 µg/mL (≈ 0.0221 µM) | MIC50 (Helicobacter pylori [28]): 0.25 µg/mL (≈ 0.692 µM) | MIC50 (Ehrlichia chaffeensis [29]): 16 µg/mL (≈ 44.3 µM) | MIC50 (Bacteroides fragilis [30]): 4 µg/mL (≈ 11.1 µM) | MIC50 (Borrelia burgdorferi [31]): 8 µg/mL (≈ 22.1 µM) | IC50 (Staphylococcus aureus [32]): 10 µg/mL (≈ 27.7 µM) | MIC50 (Staphylococcus aureus [32]): 0.5 µg/mL (≈ 1.38 µM) | MIC50 (Enterococcus faecalis [33]): 1 µg/mL (≈ 2.77 µM) | IC50 (Streptococcus pneumoniae [34]): 40 µg/mL (≈ 111 µM) | MIC50 (Streptococcus pneumoniae [34]): 1 µg/mL (≈ 2.77 µM) | IC50 [35]: 10 µg/mL (≈ 27.7 µM) | MIC50 [35]: 1 µg/mL (≈ 2.77 µM) | IC50 [36]: 1 µg/mL (≈ 2.77 µM) | MIC50 [36]: 0.06 µg/mL (≈ 0.166 µM) | MIC50 (Bacillus subtilis [37]): 0.12 µg/mL (≈ 0.332 µM) | CC25 [2]: 7 µM | CC25 [38]: 0.2 µM
